Source: ChEMBL document CHEMBL4627366, “Structure-based drug design of 1,3,5-triazine and pyrimidine derivatives as novel FGFR3 inhibitors with high selectivity over VEGFR2” (Bioorg Med Chem, 2020)

Key:
[1] = molecular target: Vascular endothelial growth factor receptor 2 (Homo sapiens, UniProt P35968); assay: Inhibition of N-terminal GST-tagged human VEGFR2 cytoplasmic domain (790-1356 end amino acid residue) expressed in baculovirus expression system preincubated for 30 to 120 mins followed by incubation with substrate and ATP for 30 mins by off-chip mobility shift assay
Outline: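 Recombinant VEGFR2 kinase preincubated with compound for 30 or 120 min at RT. Substrate plus ATP (75 µmol/L) added, 30 min at RT, then stopped with termination buffer and read by off-chip mobility shift. No-ATP wells set as 100% inhibition, DMSO wells as 0%. IC50 from Sigmoid-Emax nonlinear regression per experiment.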

[2] = molecular target: Fibroblast growth factor receptor 1 (Homo sapiens, UniProt P11362); assay: Inhibition of N-terminal GST-tagged human FGFR1 cytoplasmic domain (398-822 end amino acids residues) expressed in baculovirus expression system preincubated for 30 to 120 mins followed by incubation with substrate and ATP for 30 mins by off-chip mobility shift assay
[3] = molecular target: Fibroblast growth factor receptor 2 (Homo sapiens, UniProt P21802); assay: Inhibition of N-terminal GST-tagged human FGFR2 cytoplasmic domain (399-821 end amino acids residues) expressed in baculovirus expression system preincubated for 30 to 120 mins followed by incubation with substrate and ATP for 30 mins by off-chip mobility shift assay
[4] = molecular target: Fibroblast growth factor receptor 4 (Homo sapiens, UniProt P22455); assay: Inhibition of N-terminal GST-tagged human FGFR4 cytoplasmic domain (460-802 end amino acids residues) expressed in baculovirus expression system preincubated for 30 to 120 mins followed by incubation with substrate and ATP for 30 mins by off-chip mobility shift assay
[5] = Antiproliferative activity against human UM-UC-14 cells harboring FGFR3 S249C mutation assessed as inhibition of cell growth incubated for 5 days by CellTier-Glo luminescent assay; settings: UMUC14, 120 h
[6] = molecular target: Fibroblast growth factor receptor 3 (Homo sapiens, UniProt P22607); assay: Inhibition of N-terminal GST-tagged human FGFR3 cytoplasmic domain (436-806 end amino acids residues) expressed in baculovirus expression system preincubated for 30 to 120 mins followed by incubation with substrate and ATP for 30 mins by off-chip mobility shift assay
Fibroblast growth factor receptor 3, sequence (P22607 whole entry, the tested form may be a part): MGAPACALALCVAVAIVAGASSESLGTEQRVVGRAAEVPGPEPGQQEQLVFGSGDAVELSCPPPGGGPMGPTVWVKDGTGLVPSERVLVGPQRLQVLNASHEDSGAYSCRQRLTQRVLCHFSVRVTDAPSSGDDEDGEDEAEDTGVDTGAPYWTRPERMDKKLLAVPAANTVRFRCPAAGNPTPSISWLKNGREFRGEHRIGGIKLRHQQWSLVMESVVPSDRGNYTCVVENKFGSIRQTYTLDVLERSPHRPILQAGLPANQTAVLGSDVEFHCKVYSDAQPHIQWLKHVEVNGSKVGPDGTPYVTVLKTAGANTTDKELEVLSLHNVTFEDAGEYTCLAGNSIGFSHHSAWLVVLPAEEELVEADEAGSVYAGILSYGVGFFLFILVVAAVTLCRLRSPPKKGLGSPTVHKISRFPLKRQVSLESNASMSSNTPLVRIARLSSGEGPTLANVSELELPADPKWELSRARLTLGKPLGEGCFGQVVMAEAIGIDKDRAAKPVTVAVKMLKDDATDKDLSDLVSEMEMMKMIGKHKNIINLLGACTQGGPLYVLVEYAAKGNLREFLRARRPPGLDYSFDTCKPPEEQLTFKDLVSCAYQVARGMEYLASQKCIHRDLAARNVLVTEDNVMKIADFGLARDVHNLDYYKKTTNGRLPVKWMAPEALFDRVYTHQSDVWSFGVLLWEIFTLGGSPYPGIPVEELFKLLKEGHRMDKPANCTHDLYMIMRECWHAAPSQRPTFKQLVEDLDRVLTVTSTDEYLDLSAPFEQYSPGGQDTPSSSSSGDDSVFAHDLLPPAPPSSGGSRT

Vascular endothelial growth factor receptor 2, sequence (P35968 whole entry, the tested form may be a part): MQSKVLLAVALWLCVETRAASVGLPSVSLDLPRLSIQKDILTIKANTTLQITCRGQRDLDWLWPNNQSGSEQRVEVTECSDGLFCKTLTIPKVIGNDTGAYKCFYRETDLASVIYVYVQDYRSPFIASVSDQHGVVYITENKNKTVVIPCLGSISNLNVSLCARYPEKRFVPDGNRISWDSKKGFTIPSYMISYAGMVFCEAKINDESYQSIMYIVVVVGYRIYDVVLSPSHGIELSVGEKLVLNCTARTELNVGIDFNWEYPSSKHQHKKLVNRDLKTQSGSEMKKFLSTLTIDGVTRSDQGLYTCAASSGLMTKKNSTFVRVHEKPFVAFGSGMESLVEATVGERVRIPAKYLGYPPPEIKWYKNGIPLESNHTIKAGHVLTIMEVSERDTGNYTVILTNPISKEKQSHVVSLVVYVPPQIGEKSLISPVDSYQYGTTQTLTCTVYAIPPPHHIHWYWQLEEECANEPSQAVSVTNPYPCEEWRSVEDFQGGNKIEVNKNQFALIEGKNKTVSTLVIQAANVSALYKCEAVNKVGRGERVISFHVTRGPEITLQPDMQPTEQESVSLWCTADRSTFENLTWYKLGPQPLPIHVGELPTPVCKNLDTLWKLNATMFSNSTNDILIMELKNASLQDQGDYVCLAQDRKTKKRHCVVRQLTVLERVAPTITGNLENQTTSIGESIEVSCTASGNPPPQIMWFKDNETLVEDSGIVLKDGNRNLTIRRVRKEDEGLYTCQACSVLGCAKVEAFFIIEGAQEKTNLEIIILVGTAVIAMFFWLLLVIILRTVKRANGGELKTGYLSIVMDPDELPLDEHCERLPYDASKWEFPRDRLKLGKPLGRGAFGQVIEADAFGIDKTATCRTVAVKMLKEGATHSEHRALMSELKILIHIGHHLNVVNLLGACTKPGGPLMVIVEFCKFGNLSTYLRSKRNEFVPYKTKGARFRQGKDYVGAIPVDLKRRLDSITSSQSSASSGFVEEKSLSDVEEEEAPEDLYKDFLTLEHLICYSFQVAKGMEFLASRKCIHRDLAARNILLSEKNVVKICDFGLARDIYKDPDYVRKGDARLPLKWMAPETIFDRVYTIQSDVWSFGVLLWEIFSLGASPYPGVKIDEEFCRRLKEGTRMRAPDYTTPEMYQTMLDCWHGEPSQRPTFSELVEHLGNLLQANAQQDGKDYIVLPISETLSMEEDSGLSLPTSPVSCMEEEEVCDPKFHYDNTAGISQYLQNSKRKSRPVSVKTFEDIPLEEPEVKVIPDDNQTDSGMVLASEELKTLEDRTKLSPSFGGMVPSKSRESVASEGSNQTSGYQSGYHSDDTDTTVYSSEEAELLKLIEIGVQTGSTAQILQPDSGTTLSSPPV
Fibroblast growth factor receptor 4, sequence (P22455 whole entry, the tested form may be a part): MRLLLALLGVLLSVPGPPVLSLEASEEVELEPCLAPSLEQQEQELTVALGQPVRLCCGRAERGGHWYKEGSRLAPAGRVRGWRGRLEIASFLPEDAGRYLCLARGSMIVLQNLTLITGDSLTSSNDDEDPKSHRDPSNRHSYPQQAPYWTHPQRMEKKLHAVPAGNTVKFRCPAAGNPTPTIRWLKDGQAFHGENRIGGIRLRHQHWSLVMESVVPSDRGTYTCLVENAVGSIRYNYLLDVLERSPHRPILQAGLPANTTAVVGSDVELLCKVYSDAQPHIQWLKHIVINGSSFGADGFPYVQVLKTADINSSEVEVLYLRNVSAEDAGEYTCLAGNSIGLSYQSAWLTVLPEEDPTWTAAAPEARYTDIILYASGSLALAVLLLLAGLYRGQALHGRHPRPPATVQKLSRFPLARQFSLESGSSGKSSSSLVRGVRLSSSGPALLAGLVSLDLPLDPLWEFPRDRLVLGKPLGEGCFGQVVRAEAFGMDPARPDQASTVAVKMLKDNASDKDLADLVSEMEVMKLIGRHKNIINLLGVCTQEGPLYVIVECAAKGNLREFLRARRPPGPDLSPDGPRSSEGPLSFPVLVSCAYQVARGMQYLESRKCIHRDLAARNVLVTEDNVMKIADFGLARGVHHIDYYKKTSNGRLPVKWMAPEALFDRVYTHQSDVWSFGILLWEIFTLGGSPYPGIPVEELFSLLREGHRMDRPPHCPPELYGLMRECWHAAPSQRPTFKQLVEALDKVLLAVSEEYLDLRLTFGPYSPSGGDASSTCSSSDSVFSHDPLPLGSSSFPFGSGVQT
Fibroblast growth factor receptor 1, sequence (P11362 whole entry, the tested form may be a part): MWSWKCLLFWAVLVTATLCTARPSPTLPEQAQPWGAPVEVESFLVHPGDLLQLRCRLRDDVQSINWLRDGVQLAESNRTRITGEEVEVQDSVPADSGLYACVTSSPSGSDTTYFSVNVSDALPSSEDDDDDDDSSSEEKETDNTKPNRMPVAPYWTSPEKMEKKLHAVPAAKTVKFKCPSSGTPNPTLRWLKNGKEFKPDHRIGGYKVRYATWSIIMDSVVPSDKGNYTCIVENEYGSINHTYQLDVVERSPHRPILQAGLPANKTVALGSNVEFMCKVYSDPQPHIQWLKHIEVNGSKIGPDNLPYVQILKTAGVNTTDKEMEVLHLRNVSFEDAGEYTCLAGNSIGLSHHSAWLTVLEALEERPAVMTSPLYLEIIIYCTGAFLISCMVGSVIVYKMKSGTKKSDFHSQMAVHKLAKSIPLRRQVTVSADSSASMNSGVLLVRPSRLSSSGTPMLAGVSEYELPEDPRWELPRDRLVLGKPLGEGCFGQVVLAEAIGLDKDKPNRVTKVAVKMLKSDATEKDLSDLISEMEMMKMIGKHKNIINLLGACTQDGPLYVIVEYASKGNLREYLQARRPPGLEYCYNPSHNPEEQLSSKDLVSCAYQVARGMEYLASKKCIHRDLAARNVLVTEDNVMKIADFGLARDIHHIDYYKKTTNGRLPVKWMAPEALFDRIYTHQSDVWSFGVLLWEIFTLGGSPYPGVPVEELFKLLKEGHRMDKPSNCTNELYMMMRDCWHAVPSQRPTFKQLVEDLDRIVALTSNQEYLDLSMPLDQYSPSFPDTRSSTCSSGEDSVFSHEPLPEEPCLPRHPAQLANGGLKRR
Fibroblast growth factor receptor 2, sequence (P21802 whole entry, the tested form may be a part): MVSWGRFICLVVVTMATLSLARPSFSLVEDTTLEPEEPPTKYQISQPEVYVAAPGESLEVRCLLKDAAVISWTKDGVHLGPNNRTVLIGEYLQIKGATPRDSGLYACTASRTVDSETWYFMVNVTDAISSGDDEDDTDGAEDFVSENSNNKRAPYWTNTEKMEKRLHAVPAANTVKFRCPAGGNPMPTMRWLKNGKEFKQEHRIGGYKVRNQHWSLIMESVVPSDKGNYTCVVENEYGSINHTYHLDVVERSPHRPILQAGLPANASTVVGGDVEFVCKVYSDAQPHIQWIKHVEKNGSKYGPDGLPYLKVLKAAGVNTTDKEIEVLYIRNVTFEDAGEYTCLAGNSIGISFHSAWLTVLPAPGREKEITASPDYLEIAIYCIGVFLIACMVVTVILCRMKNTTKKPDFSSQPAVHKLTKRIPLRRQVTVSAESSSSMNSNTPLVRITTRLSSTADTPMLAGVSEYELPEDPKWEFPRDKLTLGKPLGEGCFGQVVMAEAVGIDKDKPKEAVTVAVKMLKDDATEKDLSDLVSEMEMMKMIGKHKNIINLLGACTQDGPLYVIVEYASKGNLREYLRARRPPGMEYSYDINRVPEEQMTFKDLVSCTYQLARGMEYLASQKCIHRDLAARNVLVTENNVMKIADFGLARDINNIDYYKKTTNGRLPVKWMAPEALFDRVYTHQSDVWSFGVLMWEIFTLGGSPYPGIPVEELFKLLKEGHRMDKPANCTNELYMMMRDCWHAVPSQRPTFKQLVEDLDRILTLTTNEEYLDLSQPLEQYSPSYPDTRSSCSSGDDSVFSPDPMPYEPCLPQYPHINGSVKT

IC50 [1] [nM] | SMILES | other results
292 | CCNS(=O)(=O)c1ccccc1Nc1nc(Nc2ccc(N3CCC(N4CCN(C)CC4)CC3)c(OC)c2)ncc1CCc1cc(OC)cc(OC)c1 | –
38 | CCNS(=O)(=O)c1ccccc1Nc1nc(Nc2ccc(N3CCC(N4CCN(C)CC4)CC3)c(OC)c2)ncc1-c1cc(OC)cc(OC)c1 | –
131 | CCNS(=O)(=O)c1ccccc1Nc1nc(Nc2ccc(N3CCC(N4CCN(C)CC4)CC3)c(OC)c2)ncc1NC(=O)c1nc(OC)cc(OC)n1 | –
461 | CCNS(=O)(=O)c1ccccc1Nc1nc(Nc2ccc(N3CCC(N4CCN(C)CC4)CC3)c(OC)c2)ncc1NC(=O)c1cccc(OC)c1OC | –
341 | CCNS(=O)(=O)c1ccccc1Nc1ncnc(Nc2ccc(N3CCN(C)CC3)c(OC)c2)n1 | –
341 | CCNS(=O)(=O)c1ccccc1Nc1ncnc(Nc2ccc(N3CCN(C)CC3)c(OCCN3CCN(C)CC3)c2)n1 | –
736 | CCNS(=O)(=O)c1ccccc1Nc1ncnc(Nc2ccc(N3CCN(C)CC3)c(OCCCN3CCOCC3)c2)n1 | –
554 | CCNS(=O)(=O)c1ccccc1Nc1nc(Nc2ccc(N3CCC(N4CCN(C)CC4)CC3)c(OC)c2)ncc1NC(=O)c1cc(C)cc(C)c1 | –
550 | CCNS(=O)(=O)c1ccccc1Nc1ncnc(Nc2ccc(N3CCN(C)CC3)c(OCCOCCOC)c2)n1 | –
266 | CCNS(=O)(=O)c1ccccc1Nc1ncnc(Nc2ccc(N3CCC(N4CCN(C)CC4)CC3)c(OC)c2)n1 | –
> 1000 | CCNS(=O)(=O)c1ccccc1Nc1nc(Nc2ccc(N3CCC(N4CCN(C)CC4)CC3)c(OC)c2)ncc1NC(=O)c1cc(OC)cc(OC)c1 | IC50 [2]: 2.1 nM; IC50 [3]: 3.1 nM; IC50 [4]: 74 nM; IC50 [5]: 84 nM
227 | CCNS(=O)(=O)c1ccccc1Nc1nc(Nc2ccc(N3CCC(N4CCN(C)CC4)CC3)c(OC)c2)ncc1NC(=O)c1cc(OC)nc(OC)n1 | –
120 | CCNS(=O)(=O)c1ccccc1Nc1ncnc(Nc2ccc(N3CCN(C)CC3)c(OCC(=O)O)c2)n1 | –
316 | CCNS(=O)(=O)c1ccccc1Nc1ncnc(Nc2ccc(N3CCN(C)CC3)c(OCC(=O)OCC)c2)n1 | –
310 | CCNS(=O)(=O)c1ccccc1Nc1ncnc(Nc2ccc(N3CCN(C)CC3)c(OCCOC)c2)n1 | –
570 | CCNS(=O)(=O)c1ccccc1Nc1ncnc(Nc2ccc(N3CCN(C)CC3)c(OCCN3CCOCC3)c2)n1 | –
> 1000 | CCNS(=O)(=O)c1ccccc1Nc1nc(Nc2ccc(N3CCC(N4CCN(C)CC4)CC3)c(OC)c2)ncc1Cc1cc(OC)cc(OC)c1 | IC50 [6]: > 1000 nM
435 | CCNS(=O)(=O)c1ccccc1Nc1nc(Nc2ccc(N3CCC(N4CCN(C)CC4)CC3)c(OC)c2)ncc1NC(=O)c1cc(OC)ccc1OC | –
715 | CCNS(=O)(=O)c1ccccc1Nc1nc(Nc2ccc(N3CCC(N4CCN(C)CC4)CC3)c(OC)c2)ncc1NC(=O)c1cc(O)cc(O)c1 | –
